From article PMC6595297 (British Journal of Clinical Pharmacology, 2019)

Columns and labels:
[1] = Safety and tolerability; assay type: in vivo, human
In short: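 Patients had advanced solid tumours and ECOG PS 0–1. AEs were graded by NCI CTCAE v4.03 and monitored from the first dose of any study drug until 30–40 days after the last dose. The safety population was all patients receiving at least one pevonedistat dose.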

[2] = estimated across doses and schedules, 1‐h IV infusion; cited from earlier work
[3] = test system: CYP3A4; conditions: in vitro metabolism studies, ref data on file; cited from earlier work
[4] = Phase I DDI study: pevonedistat plasma PK alone and with fluconazole; assay type: in vivo, human
In short: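 Single IV pevonedistat given on day 1 alone and on day 8 with the CYP3A inhibitor. K2EDTA plasma was sampled within 1 h predose, at end of infusion, and at 0.5, 1, 2, 3, 4, 8, 12, 24, 48 and 72 h postdose. Samples were assayed by two GLP-validated LC–MS/MS methods (0.0500–25.0 and 1.00–500 ng mL−1). Noncompartmental PK was used. Day 8/day 1 geometric mean ratios with 90% CIs came from ANOVA (subject random), back-transformed.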

[5] = test system: multidrug resistance protein 1 (MDR1)/P‐glycoprotein (P‐gp); conditions: in vitro, ref data on file; cited from earlier work
[6] = preliminary data, cancer patients, ref data on file; cited from earlier work
[7] = Pevonedistat 8 mg m^−2 + fluconazole (n = 13)
[8] = Pevonedistat 8 mg m^−2 + itraconazole (n = 13)
[9] = Pevonedistat 15 mg m^−2 + itraconazole (n = 6)
[10] = Pevonedistat 20 mg m^−2 + itraconazole (n = 19)
[11] = Pevonedistat + itraconazole, total (n = 38)
[12] = across all study groups, N = 51
[13] = Pevonedistat 8 mg m^−2, + fluconazole (day 8) vs alone (day 1), n = 12
[14] = human, plasma, intravenous, 8 mg

In the case of `NS(=O)(=O)OC[C@@H]1C[C@@H](n2ccc3c(N[C@H]4CCc5ccccc54)ncnc32)C[C@@H]1O` [Pevonedistat], the “Patients who discontinued study treatment due to AEs” value ([1]; N = 51) is reported as 12%, the “Abdominal pain, patients with AE” value [1, 7] is reported as 1 (8) n (%) and the “Anaemia, patients with AE” value [1, 7] is reported as 3 (23) n (%). For the same compound, the “Asthenia, patients with AE” value [1, 7] was 3 (23) n (%), the “Constipation, patients with AE” value [1, 7] was 3 (23) n (%) and the “Cough, patients with AE” value [1, 7] was 2 (15) n (%). For the same compound, the “Decreased appetite, patients with AE” value [1, 7] was 4 (31) n (%), the “Dehydration, patients with AE” value [1, 7] was 1 (8) n (%) and the “Diarrhoea, patients with AE” value [1, 7] was 0 n (%). For the same compound, the “Dizziness, patients with AE” value [1, 7] was 1 (8) n (%), the “Dyspnoea, patients with AE” value [1, 7] was 2 (15) n (%) and the “Fatigue, patients with AE” value [1, 7] was 3 (23) n (%). The “Headache, patients with AE” value [1, 7] was 3 (23) n (%), the “Hypokalaemia, patients with AE” value [1, 7] was 0 n (%) and the “Hyponatraemia, patients with AE” value [1, 7] was 2 (15) n (%). The “Nausea, patients with AE” value [1, 7] was 3 (23) n (%), the “Vomiting, patients with AE” value [1, 7] was 3 (23) n (%) and the “Abdominal pain, patients with AE” value [1, 8] was 3 (23) n (%). For the same compound, the “Anaemia, patients with AE” value [1, 8] was 3 (23) n (%), the “Asthenia, patients with AE” value [1, 8] was 2 (15) n (%) and the “Constipation, patients with AE” value [1, 8] was 2 (15) n (%). The “Cough, patients with AE” value [1, 8] was 4 (31) n (%), the “Decreased appetite, patients with AE” value [1, 8] was 3 (23) n (%) and the “Dehydration, patients with AE” value [1, 8] was 3 (23) n (%). For the same compound, the “Diarrhoea, patients with AE” value [1, 8] was 4 (31) n (%), the “Dizziness, patients with AE” value [1, 8] was 2 (15) n (%) and the “Dyspnoea, patients with AE” value [1, 8] was 1 (8) n (%). For the same compound, the “Fatigue, patients with AE” value [1, 8] was 3 (23) n (%), the “Headache, patients with AE” value [1, 8] was 0 n (%) and the “Hypokalaemia, patients with AE” value [1, 8] was 2 (15) n (%). The “Hyponatraemia, patients with AE” value [1, 8] was 1 (8) n (%), the “Nausea, patients with AE” value [1, 8] was 1 (8) n (%) and the “Vomiting, patients with AE” value [1, 8] was 2 (15) n (%). For the same compound, the “Abdominal pain, patients with AE” value [1, 9] was 1 (17) n (%), the “Anaemia, patients with AE” value [1, 9] was 2 (33) n (%) and the “Asthenia, patients with AE” value [1, 9] was 0 n (%). For the same compound, the “Constipation, patients with AE” value [1, 9] was 0 n (%), the “Cough, patients with AE” value [1, 9] was 0 n (%) and the “Decreased appetite, patients with AE” value [1, 9] was 1 (17) n (%). The “Dehydration, patients with AE” value [1, 9] was 2 (33) n (%), the “Diarrhoea, patients with AE” value [1, 9] was 1 (17) n (%) and the “Dizziness, patients with AE” value [1, 9] was 1 (17) n (%). The “Dyspnoea, patients with AE” value [1, 9] was 2 (33) n (%), the “Fatigue, patients with AE” value [1, 9] was 1 (17) n (%) and the “Headache, patients with AE” value [1, 9] was 0 n (%). For the same compound, the “Hypokalaemia, patients with AE” value [1, 9] was 2 (33) n (%), the “Hyponatraemia, patients with AE” value [1, 9] was 1 (17) n (%) and the “Nausea, patients with AE” value [1, 9] was 0 n (%). For the same compound, the “Vomiting, patients with AE” value [1, 9] was 1 (17) n (%), the “Abdominal pain, patients with AE” value [1, 10] was 2 (11) n (%) and the “Anaemia, patients with AE” value [1, 10] was 6 (32) n (%). For the same compound, the “Asthenia, patients with AE” value [1, 10] was 2 (11) n (%), the “Constipation, patients with AE” value [1, 10] was 3 (16) n (%) and the “Cough, patients with AE” value [1, 10] was 1 (5) n (%). The “Decreased appetite, patients with AE” value [1, 10] was 4 (21) n (%), the “Dehydration, patients with AE” value [1, 10] was 2 (11) n (%) and the “Diarrhoea, patients with AE” value [1, 10] was 6 (32) n (%). For the same compound, the “Dizziness, patients with AE” value [1, 10] was 4 (21) n (%), the “Dyspnoea, patients with AE” value [1, 10] was 3 (16) n (%) and the “Fatigue, patients with AE” value [1, 10] was 8 (42) n (%). For the same compound, the “Headache, patients with AE” value [1, 10] was 6 (32) n (%), the “Hypokalaemia, patients with AE” value [1, 10] was 3 (16) n (%) and the “Hyponatraemia, patients with AE” value [1, 10] was 2 (11) n (%). The “Nausea, patients with AE” value [1, 10] was 2 (11) n (%), the “Vomiting, patients with AE” value [1, 10] was 6 (32) n (%) and the “Abdominal pain, patients with AE” value [1, 11] was 6 (16) n (%). For the same compound, the “Anaemia, patients with AE” value [1, 11] was 11 (29) n (%), the “Asthenia, patients with AE” value [1, 11] was 4 (11) n (%) and the “Constipation, patients with AE” value [1, 11] was 5 (13) n (%). The “Cough, patients with AE” value [1, 11] was 5 (13) n (%), the “Decreased appetite, patients with AE” value [1, 11] was 8 (21) n (%) and the “Dehydration, patients with AE” value [1, 11] was 7 (18) n (%). The “Diarrhoea, patients with AE” value [1, 11] was 11 (29) n (%), the “Dizziness, patients with AE” value [1, 11] was 7 (18) n (%) and the “Dyspnoea, patients with AE” value [1, 11] was 6 (16) n (%). The “Fatigue, patients with AE” value [1, 11] was 12 (32) n (%), the “Headache, patients with AE” value [1, 11] was 6 (16) n (%) and the “Hypokalaemia, patients with AE” value [1, 11] was 7 (18) n (%). For the same compound, the “Hyponatraemia, patients with AE” value [1, 11] was 4 (11) n (%), the “Nausea, patients with AE” value [1, 11] was 3 (8) n (%) and the “Vomiting, patients with AE” value [1, 11] was 9 (24) n (%). For the same compound, the “Abdominal pain, patients with AE” value ([1]; Total (N = 51)) was 7 (14) n (%), the “Anaemia, patients with AE” value ([1]; Total (N = 51)) was 14 (27) n (%) and the “Asthenia, patients with AE” value ([1]; Total (N = 51)) was 7 (14) n (%). For the same compound, the “Constipation, patients with AE” value ([1]; Total (N = 51)) was 8 (16) n (%), the “Cough, patients with AE” value ([1]; Total (N = 51)) was 7 (14) n (%) and the “Decreased appetite, patients with AE” value ([1]; Total (N = 51)) was 12 (24) n (%). The “Dehydration, patients with AE” value ([1]; Total (N = 51)) was 8 (16) n (%), the “Diarrhoea, patients with AE” value ([1]; Total (N = 51)) was 11 (22) n (%) and the “Dizziness, patients with AE” value ([1]; Total (N = 51)) was 8 (16) n (%). The “Dyspnoea, patients with AE” value ([1]; Total (N = 51)) was 8 (16) n (%), the “Fatigue, patients with AE” value ([1]; Total (N = 51)) was 15 (29) n (%) and the “Headache, patients with AE” value ([1]; Total (N = 51)) was 9 (18) n (%). The “Hypokalaemia, patients with AE” value ([1]; Total (N = 51)) was 7 (14) n (%), the “Hyponatraemia, patients with AE” value ([1]; Total (N = 51)) was 6 (12) n (%) and the “Nausea, patients with AE” value ([1]; Total (N = 51)) was 6 (12) n (%). For the same compound, the “Vomiting, patients with AE” value ([1]; Total (N = 51)) was 12 (24) n (%), the “Drug‐related AE: anaemia, patients” value [1, 12] was 6% and the “Drug‐related AE: decreased appetite, patients” value [1, 12] was 6%. The “Drug‐related AE: diarrhoea, patients” value [1, 12] was 10%, the “Drug‐related AE: fatigue, patients” value [1, 12] was 6% and the “Drug‐related AE: increased AST, patients” value [1, 12] was 6%. For the same compound, the “Drug‐related AE: nausea, patients” value [1, 12] was 8%, the “Drug‐related AE: pruritus, patients” value [1, 12] was 6% and the “Drug‐related AE: vomiting, patients” value [1, 12] was 12%. For the same compound, the “Patients who died during Part A (not related to study drug)” value ([1]; safety population, N = 51) was 14%, the “Patients who experienced at least one drug‐related AE” value ([1]; safety population, N = 51) was 55% and the “Patients with at least one grade ≥3 AE” value ([1]; safety population, N = 51) was 43%. For the same compound, the “Patients with serious AEs (not deemed drug‐related)” value ([1]; safety population, N = 51) was 25%, the “Patients who experienced at least one AE” value ([1]; safety population, N = 51, all study groups) was 98% and the “Mean terminal elimination half‐life (t 1/2)” value [2] was 10 to 11 h. The “Contribution of CYP3A4 to pevonedistat biotransformation” value [3] was 97%, the “AUClast, geometric LS mean ratio (test/reference) (90% CI)” value [4, 13] was 110.21 (102.34–118.69) % and the “AUC∞, geometric LS mean ratio (test/reference) (90% CI)” value [4, 13] was 110.66 (102.53–119.43) %. The “C max, geometric LS mean ratio (test/reference) (90% CI)” value [4, 13] was 98.75 (82.60–118.05) %, the AUC(0-inf) [4, 14] was 450 ng·h/mL and the AUC(0-t) [4, 14] was 445 ng·h/mL. It also gave a Cmax [4, 14] of 51.6 ng/mL, an AUC(0-inf) ([4]; human, plasma, iv, 8 mg) of 450 ng·h/mL and a Cmax ([4]; human, plasma, iv, 8 mg) of 51.6 ng/mL. For the same compound, the clearance ([4]; human, plasma, iv, 8 mg) was 528 mL/min, the half-life ([4]; human, plasma, iv, 8 mg) was 11.1 h and the “AUC∞ geometric mean ratio, presence vs. absence of fluconazole” value ([4]; pevonedistat 8 mg m^−2, n = 12) was 1.11. The “Substrate of MDR1/P‐gp” value [5] was “substrate” and the “Administered dose accounted for by metabolites” value [6] was “approximately 80%”.
